The results in this text go back to ChEMBL document CHEMBL1649334, “Trypanocidal activity of aziridinyl nitrobenzamide prodrugs” (Antimicrob Agents Chemother, 2010).

Each structure is given as a SMILES string. Calls of active or inactive are those of the source. The calls are words filed in the database; no cut-off is given here.

Test [1] concerns Trypanosoma brucei. Kind of test: Antitrypanosomal activity against Trypanosoma brucei BSF overexpressing NTR gene assessed as growth inhibition after 3 days by Alamar blue assay. Particulars: 72 h. Format: functional, organism-based. In short, it runs like this: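 Bloodstream-form 2T1 parasites overexpressing TbNTR, kept in hygromycin, seeded at 1×10^3 ml⁻¹ in modified Iscove's medium with graded compound. Tetracycline 1 μg ml⁻¹ added for induction where appropriate. 3 days at 37°C, 5% CO2, then Alamar Blue for 16 h; fluorescence at ex 530/em 585 nm. IC50 calculated; means of 4 experiments ± SD.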

For test [2], the system named is Trypanosoma cruzi. Kind of test: Antitrypanosomal activity against Trypanosoma cruzi clone Cl-Brener infected in african green monkey Vero cells assessed as growth inhibition after 3 days by luciferase reporter gene assay. Format: functional, organism-based. Particulars: 72 h. In short, it runs like this:
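Vero cells seeded at 1.5×10^4 ml⁻¹, allowed to adhere 6 h, then infected overnight with 10,000 luciferase-expressing Cl-Brener trypomastigotes per well. After two washes to remove free parasites, drug-containing medium was added for 3 days at 37°C, 5% CO2. Cells were lysed and luciferase light output read; IC50 calculated.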
In general terms: A reporter such as luciferase makes a cellular process visible.

For test [3], the system named is Vero. The test can be described thus: Cytotoxicity against african green monkey Vero cells after 6 days by Alamar blue assay. Format: cell-based. Particulars: Chlorocebus sabaeus, 144 h. The method, boiled down:
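Vero cells seeded at 1×10^4 ml⁻¹ in RPMI 1640 with 10% FCS containing graded compound (up to 250 μM). 6 days at 37°C, 5% CO2, then Alamar Blue for 8 h; fluorescence read and IC50 derived.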
In general terms: Resazurin is reduced to fluorescent resorufin, in cell work by metabolically active cells.

The subject of test [4] is V79. Kind of test: Cytotoxicity against chinese hamster V79 cells after 6 days by Alamar blue assay. The note with it: Cricetulus griseus, V79, 144 h. In kind it is cell-based.
Test [5] deals with Trypanosoma brucei. The test can be described thus: Activity of Trypanosoma brucei NTR expressed in Escherichia coli assessed as enzyme-mediated compound reduction by reverse phase HPLC. The method, boiled down:
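Recombinant His-tagged TbNTR purified from E. coli (Ni-NTA). Substrate 100 μM with 200 μM NADH, 3 mM glucose, 1 U glucose dehydrogenase in 50 mM NaH2PO4 pH 7.5 at 37°C; started with 50 μg enzyme. Aliquots at 20–600 s quenched in ice-cold methanol. Substrate loss followed by reversed-phase HPLC (4–56% acetonitrile, 254/340/450 nm), quantified against a nifurtimox standard.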

By IC50 is commonly meant the concentration needed to halve the response being measured. As to `NC(=O)c1cc([N+](=O)[O-])cc([N+](=O)[O-])c1N1CC1`, the IC50 in test [1] and in test [2] was more than 10 µM throughout.
As for `O=C(NCCN1CCOCC1)c1cc(N2CC2)c([N+](=O)[O-])cc1[N+](=O)[O-]`, the IC50 in test [1] is 0.89 µM; in test [3], more than 250 µM; in test [4], 624 µM; in test [2] it was 1.59 µM. In test [5], the result was Active.
`CS(=O)(=O)c1cc([N+](=O)[O-])c(N2CC2)cc1NCC(O)CO` (centres undefined): the IC50 in test [1] and in test [2] was more than 10 µM throughout.
Consider `CC1CS(=O)(=O)CCN1/N=C/c1ccc([N+](=O)[O-])o1` (centres undefined) [NIFURTIMOX], for which the IC50 is 64.1 µM in test [3], 35 µM in test [4] and 0.24 µM in test [2].
Take `O=C(NCCN1CCOCC1)c1cc([N+](=O)[O-])cc([N+](=O)[O-])c1N1CC1`: the IC50 in test [1] and in test [2] was more than 10 µM throughout.
As for `COC(=O)CCNC(=O)c1cc(N2CC2)c([N+](=O)[O-])cc1[N+](=O)[O-]`, the IC50 in test [1] is 1.45 µM; in test [3], more than 250 µM; in test [4] it was 634 µM; in test [2], 0.69 µM. The outcome in test [5] was Active.
On to `NC(=O)c1ccc([N+](=O)[O-])c(N2CC2)c1`, for which the IC50 in test [1] and in test [2] was more than 10 µM throughout.
Regarding `NC(=O)c1cc(N2CC2)c([N+](=O)[O-])cc1[N+](=O)[O-]` [TRETAZICAR], the IC50 in test [3] is more than 250 µM; in test [4], 543 µM; in test [2], 0.57 µM. In test [5], the outcome was Active.
As to `CS(=O)(=O)c1cc([N+](=O)[O-])c(N2CC2)cc1C(N)=O`, the IC50 in test [1] and in test [2] was more than 10 µM throughout.
Regarding `O=[N+]([O-])c1cc(NCC(O)CO)c(N2CC2)c([N+](=O)[O-])c1` (centres undefined), the IC50 in test [1] was more than 6.4 µM; in test [2], more than 10 µM.
